Active and inactive are the calls of the source. The rule behind the calls is not given here.

As a reminder, the IC50 is the midpoint of a concentration-inhibition curve. A low value points to inhibition by little substance. Broadly, the pKa is the pH at which an ionisable group is half protonated. As usually defined, the solubility is how much of the substance goes into solution per volume. The low end stands for little dissolved substance, the high end for much dissolved substance. What is called Papp is the rate of passage across a membrane or cell layer, normalised by area and donor concentration.

The nature of series [1]: Drug metabolism in human liver microsome at 10 uM after 30 mins by LC-MS analysis. The class given is ADME. As to conditions: liver microsomes, read-out: Drug metabolism. A general note: Liver microsomes are vesicles of endoplasmic reticulum, rich in cytochrome P450 enzymes.
Series [2] in a line: Drug metabolism in mouse liver microsome at 10 uM after 30 mins by LC-MS analysis. The class given is ADME. As to conditions: liver microsomes, read-out: Drug metabolism.
A short description of series [3]: Inhibition of WNT signaling in human 7dF3 cells preincubated at 20 uM for 2 hrs before beta-estradiol addition measured after 24 hrs by luciferase reporter assay. The class given is cell-based. In general terms: In a reporter assay the amount or activity of a reporter protein is the signal.
Series [4] can be described thus: Cytotoxicity against human 7dF3 cells. It is filed as cell-based.
Another series in a line: cells. As to conditions: Homo sapiens, 7dF3. The class given is cell-based.
Series [5] is described as follows: Dissociation constant, pKa of the compound. The class given is physicochemical.
The nature of series [6]: Inhibition of WNT signaling in human T-Rex HEK293 Tet-O cells harboring constitutively active deltaN-LRP6 after 4 days by luciferase reporter assay. The class given is cell-based. As to conditions: HEK293, 96 h. The essentials:
(§1)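 HEK293 T-Rex Tet-O cells stably carrying TCF-firefly luciferase-IRES-GFP reporter plus Tet-inducible cDNA (ΔN-LRP6, Dvl2, Axin-GID, ΔN-β-catenin or VP16-TCF4) introduced by FLP-FRT recombination; seeded from frozen at 40 000/well; day 3 compound added, eight concentrations 30 μM to 14 nM (final), with doxycycline hyclate; day 4 cells lysed, firefly luciferase luminescence read.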

Series [7] is described as follows: Inhibition of WNT signaling in human T-Rex HEK293 Tet-O cells harboring Dvl2 after 4 days by luciferase reporter assay. The class given is cell-based. As to conditions: HEK293, 96 h. In short, it runs like this:
as §1

Series [8] can be described thus: Inhibition of WNT signaling in human T-Rex HEK293 Tet-O cells harboring dominant negative form of Axin GSK3beta-interacting domain after 4 days by luciferase reporter assay. The class given is cell-based. As to conditions: HEK293, 96 h. In short, it runs like this:
as §1

Series [9] is described as follows: Inhibition of WNT signaling in human T-Rex HEK293 Tet-O cells harboring degradation resistant form of beta-catenin after 4 days by luciferase reporter assay. It is filed as cell-based. As to conditions: HEK293, 96 h. In short, it runs like this: as §1
A short description of series [10]: Inhibition of WNT signaling in human T-Rex HEK293 Tet-O cells harboring constitutively active VP16-TCF in absence of beta-catenin after 4 days by luciferase reporter assay. The class given is cell-based. As to conditions: HEK293, 96 h. The essentials: as §1
Series [11] in a line: Aqueous solubility of the compound. It is filed as physicochemical. As to conditions: buffer.
Series [12] is described as follows: Apparent permeability in human Caco2 cells after 2 hrs by LC-MS/MS analysis. As to conditions: caco-2, 2 h. The class given is ADME, cell-based, Caco-2.
Series [13] deals with Voltage-gated inwardly rectifying potassium channel KCNH2 (Homo sapiens, UniProt Q12809). The experiment in a line: Inhibition of human ERG.
Chain of Voltage-gated inwardly rectifying potassium channel KCNH2 (Q12809 whole entry): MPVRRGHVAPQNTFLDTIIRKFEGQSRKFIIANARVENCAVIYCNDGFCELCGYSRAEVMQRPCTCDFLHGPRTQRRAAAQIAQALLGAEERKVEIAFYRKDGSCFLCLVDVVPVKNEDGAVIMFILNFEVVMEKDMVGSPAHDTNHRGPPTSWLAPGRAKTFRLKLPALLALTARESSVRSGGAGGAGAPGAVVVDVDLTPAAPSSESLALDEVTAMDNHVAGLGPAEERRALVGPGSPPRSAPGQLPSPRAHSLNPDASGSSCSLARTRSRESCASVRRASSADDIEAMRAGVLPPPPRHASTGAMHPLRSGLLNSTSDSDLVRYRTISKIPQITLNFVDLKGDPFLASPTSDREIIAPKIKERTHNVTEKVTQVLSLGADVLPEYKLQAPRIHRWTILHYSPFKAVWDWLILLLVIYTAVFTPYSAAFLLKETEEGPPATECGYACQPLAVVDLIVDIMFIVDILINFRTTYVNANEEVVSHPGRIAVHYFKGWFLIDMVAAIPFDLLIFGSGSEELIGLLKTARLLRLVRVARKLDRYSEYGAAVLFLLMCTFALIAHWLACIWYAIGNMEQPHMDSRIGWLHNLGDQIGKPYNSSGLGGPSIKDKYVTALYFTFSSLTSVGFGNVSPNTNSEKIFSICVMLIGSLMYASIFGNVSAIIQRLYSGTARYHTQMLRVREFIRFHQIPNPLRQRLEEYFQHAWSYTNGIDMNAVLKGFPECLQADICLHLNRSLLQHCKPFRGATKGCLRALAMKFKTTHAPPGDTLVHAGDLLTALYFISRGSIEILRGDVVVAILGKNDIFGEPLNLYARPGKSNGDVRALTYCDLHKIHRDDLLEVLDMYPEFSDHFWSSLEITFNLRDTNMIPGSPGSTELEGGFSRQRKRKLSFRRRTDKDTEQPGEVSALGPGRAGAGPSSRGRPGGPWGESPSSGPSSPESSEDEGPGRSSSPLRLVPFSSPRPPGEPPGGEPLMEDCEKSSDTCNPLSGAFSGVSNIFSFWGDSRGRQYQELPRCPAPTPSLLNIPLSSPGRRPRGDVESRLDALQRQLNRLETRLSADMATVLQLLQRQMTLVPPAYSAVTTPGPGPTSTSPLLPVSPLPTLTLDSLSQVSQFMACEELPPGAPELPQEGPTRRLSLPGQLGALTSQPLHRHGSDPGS
The target in a further series is Cytochrome P450 2C9 (Homo sapiens, UniProt P11712). As to the kind of experiment: Inhibition of CYP2C9 (unknown origin). It is filed as ADME. As to conditions: human.
Chain of Cytochrome P450 2C9 (P11712 whole entry): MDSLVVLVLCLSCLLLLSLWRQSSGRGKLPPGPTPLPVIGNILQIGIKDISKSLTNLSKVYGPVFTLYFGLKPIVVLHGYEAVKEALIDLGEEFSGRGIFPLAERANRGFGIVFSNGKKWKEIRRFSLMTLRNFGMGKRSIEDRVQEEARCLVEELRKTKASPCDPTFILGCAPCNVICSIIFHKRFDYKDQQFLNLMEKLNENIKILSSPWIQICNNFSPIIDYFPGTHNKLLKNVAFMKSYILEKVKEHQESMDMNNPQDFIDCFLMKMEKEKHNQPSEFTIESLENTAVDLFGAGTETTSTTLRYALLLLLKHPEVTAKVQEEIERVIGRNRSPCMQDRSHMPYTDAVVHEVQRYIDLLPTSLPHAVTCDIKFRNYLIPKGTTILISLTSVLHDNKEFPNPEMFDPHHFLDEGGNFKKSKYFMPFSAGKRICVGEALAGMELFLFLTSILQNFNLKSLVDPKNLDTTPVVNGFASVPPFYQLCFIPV
The next series concerns the target T1, Cytochrome P450 1A2 (Homo sapiens, UniProt P05177).
T1 sequence (P05177 whole entry): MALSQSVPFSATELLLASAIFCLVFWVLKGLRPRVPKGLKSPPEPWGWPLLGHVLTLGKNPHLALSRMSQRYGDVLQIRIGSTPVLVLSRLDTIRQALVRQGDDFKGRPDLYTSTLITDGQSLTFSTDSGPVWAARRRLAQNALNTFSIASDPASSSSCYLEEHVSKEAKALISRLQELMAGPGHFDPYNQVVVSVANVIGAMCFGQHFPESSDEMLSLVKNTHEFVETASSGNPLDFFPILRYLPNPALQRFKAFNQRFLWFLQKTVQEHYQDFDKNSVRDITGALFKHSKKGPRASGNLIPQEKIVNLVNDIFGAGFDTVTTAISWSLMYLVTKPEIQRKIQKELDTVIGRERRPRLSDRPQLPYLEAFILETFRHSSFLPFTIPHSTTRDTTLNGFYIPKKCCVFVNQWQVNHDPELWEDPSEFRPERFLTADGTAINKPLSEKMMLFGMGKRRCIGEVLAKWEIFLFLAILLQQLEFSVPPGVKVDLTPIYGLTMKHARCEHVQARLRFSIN
As to the kind of experiment: Inhibition of CYP1A2 (unknown origin). The class given is ADME.

A further series deals with T2, Cytochrome P450 2C8 (Homo sapiens, UniProt P10632).
T2 sequence (P10632 whole entry): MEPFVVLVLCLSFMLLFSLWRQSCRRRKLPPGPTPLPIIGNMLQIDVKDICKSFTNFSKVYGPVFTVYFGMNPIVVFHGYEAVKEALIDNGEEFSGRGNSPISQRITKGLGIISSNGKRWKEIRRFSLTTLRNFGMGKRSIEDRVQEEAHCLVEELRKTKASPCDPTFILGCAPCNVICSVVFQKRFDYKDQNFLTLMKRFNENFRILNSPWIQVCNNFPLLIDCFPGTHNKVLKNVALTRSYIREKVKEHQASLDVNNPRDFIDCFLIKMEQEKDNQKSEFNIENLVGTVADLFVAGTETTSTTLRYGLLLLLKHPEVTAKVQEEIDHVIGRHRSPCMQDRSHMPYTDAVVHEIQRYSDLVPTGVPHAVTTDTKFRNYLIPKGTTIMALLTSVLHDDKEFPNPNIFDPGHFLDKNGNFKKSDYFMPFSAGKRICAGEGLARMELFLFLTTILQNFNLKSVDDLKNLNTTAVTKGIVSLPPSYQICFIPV
As to the kind of experiment: Inhibition of CYP2C8 (unknown origin). It is filed as ADME.

In the next series the target is Cytochrome P450 3A4 (Homo sapiens, UniProt P08684). As to the kind of experiment: Inhibition of CYP3A4 (unknown origin). The class given is ADME.
Chain of Cytochrome P450 3A4 (P08684 whole entry): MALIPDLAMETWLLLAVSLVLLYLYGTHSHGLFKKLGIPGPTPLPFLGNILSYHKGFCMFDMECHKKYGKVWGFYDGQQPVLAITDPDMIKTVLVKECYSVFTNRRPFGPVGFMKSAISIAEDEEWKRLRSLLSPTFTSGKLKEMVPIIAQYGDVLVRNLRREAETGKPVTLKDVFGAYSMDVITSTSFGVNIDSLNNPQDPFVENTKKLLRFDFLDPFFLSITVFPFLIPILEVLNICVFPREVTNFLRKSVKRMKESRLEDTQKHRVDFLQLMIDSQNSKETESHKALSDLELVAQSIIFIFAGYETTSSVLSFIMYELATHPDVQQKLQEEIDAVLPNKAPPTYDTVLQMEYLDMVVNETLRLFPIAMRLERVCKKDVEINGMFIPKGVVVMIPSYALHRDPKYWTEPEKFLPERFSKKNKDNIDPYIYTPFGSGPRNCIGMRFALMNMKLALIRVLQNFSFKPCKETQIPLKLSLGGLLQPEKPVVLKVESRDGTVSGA
The target in a further series is Cytochrome P450 2C19 (Homo sapiens, UniProt P33261). The experiment in a line: Inhibition of CYP2C19 (unknown origin). The class given is ADME.
Chain of Cytochrome P450 2C19 (P33261 whole entry): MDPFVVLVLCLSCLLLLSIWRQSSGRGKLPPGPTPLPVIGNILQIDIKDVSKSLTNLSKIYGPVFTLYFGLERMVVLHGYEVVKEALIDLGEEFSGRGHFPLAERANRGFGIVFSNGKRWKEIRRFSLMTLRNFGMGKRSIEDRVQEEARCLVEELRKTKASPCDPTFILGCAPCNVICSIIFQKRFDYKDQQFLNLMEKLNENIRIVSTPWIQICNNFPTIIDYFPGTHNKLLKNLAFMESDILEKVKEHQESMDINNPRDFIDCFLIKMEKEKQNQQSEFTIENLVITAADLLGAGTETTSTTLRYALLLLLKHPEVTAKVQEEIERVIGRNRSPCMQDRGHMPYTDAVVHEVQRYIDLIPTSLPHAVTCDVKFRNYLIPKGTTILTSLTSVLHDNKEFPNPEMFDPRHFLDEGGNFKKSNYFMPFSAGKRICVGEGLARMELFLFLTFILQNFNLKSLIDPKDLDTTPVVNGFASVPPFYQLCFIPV
Another series addresses Cytochrome P450 2D6 (Homo sapiens, UniProt P10635). As to the kind of experiment: Inhibition of CYP2D6 (unknown origin). The class given is ADME.

Chain of Cytochrome P450 2D6 (P10635 whole entry): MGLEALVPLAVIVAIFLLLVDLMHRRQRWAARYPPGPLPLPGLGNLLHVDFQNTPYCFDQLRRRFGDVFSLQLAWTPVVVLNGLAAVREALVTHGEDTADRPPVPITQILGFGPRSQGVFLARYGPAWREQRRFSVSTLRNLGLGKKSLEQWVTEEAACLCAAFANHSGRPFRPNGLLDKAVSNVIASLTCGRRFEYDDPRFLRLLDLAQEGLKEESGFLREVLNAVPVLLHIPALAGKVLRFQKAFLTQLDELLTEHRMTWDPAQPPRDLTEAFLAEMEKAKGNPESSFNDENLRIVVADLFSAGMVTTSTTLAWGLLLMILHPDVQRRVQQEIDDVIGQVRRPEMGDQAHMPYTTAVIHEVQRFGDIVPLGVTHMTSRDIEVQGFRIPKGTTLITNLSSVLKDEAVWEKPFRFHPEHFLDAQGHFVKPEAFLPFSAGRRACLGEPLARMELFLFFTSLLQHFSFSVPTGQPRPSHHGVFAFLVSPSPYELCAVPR

In the case of `NC(=O)C1CCN(c2c(Cl)cncc2Cl)CC1`, the metabolised at 0.5 h, 10 µM in [1] worked out at 22%; in [2] it was 41%. Moreover, in [3], the inhibition result was “Active”. Moreover, the Activity entry in series [4] was “Non-toxic”. Also, the 50% inhibitory concentration (IC50) in the series “cells” was 1760 nM; in series [6], 910 nM; in series [7] it was 1200 nM; in series [8], 1500 nM; in [9] it was 2730 nM; in series [10], 7610 nM. Further, the IC50 was > 10000 nM in [13] and 7000 nM against Cytochrome P450 3A4. The same compound yielded a pKa in series [5] of 3.5. Further, the solubility in [11] was > 1000 µg/mL. Besides, in series [12], the Papp came out at 36 ×10⁻⁶ cm/s. The “inhibition (INH)” value against Cytochrome P450 2C9, against Cytochrome P450 1A2, against Cytochrome P450 2C8, at Cytochrome P450 2C19 and at Cytochrome P450 2D6 was “Not Active” throughout.
